The entries come from a sample that favours hits as a whole.
XBP1 UPR activ = activators of adaptive arm of unfolded protein response (XBP1); 0.33% of 330,000 active; CHO-XBP1 luciferase reporter, IRE1-XBP1 UPR activation, luminescence; percent of tunicamycin response, DMSO as zero; AID 463104; activation, % at 20 µM;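 active = versus positive control, 20 µM dose yields 30% or more activation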;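 note: 100% = tunicamycin at 10 µg/mL and 0% = DMSO only wells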
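Material: CHO cell line with stable XBP1 luciferase reporter; buffer or medium: F12 medium containing 10% fetal bovine serum; compound: single point, 20 µM final compound, 1% DMSO; incubation: 6 h treatment, 37 °C; measured by: glow luminescence from Steady-Glo reagent; evaluation: activation, % of tunicamycin; control set: tunicamycin high, DMSO low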
CHOP inhibitor = inhibitors of CHOP induction in ER stress response; CHO-K1 CHOP-promoter luciferase, tunicamycin-induced, 15-18 h; inhibition, % at 10 µM; 3.8% of 220,000 active; AID 2732;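 active = compounds that reduced the stress-induced luciferase reporter signal by more than about 70% of percent inhibition, limit read from the data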;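 note: 0% = tunicamycin plus vehicle and 100% = wells without tunicamycin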
PvdQ inh = P. aeruginosa PvdQ acylase inhibition. purified PvdQ acylase, fluorescence plate reader. inhibition, % at 10 µM. 0.063% of 340,000 active; in the data active = inhibition above about 30%, passing the limit was not always enough;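 note: 0% = vehicle neutral wells and 100% = reference inhibitor wells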
UPR CHOP act = activators of apoptotic arm of unfolded protein response (CHOP). activation, % at 10 µM. 0.34% of 330,000 active. CHO-CHOP luciferase reporter, UPR activation, luminescence; percent of tunicamycin response over DMSO baseline;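 active = at 10 µM dose, activation of 40% or more, normalized to positive control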;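 note: 100% = tunicamycin at 10 µg/mL and 0% = DMSO alone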
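Assay system: CHO-CHOP cells, stable luciferase reporter of PERK-eIF2a-CHOP signalling / Buffer or medium: F12 plus 10% serum / Compound dosing: one dose, 10 µM in 0.5% DMSO / Times: 6 h compound treatment, 37 °C / Technique: luciferase luminescence / Read-out: % reporter activation, DMSO baseline versus tunicamycin full activation / Benchmarks: tunicamycin and DMSO controls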
* hit, by the source's call; nt = no result shown.

SMILES | XBP1 UPR activ | CHOP inhibitor | PvdQ inh | UPR CHOP act
CSc1nc(Oc2ccccc2)c2sccc2n1 | -1 | 51 | -15 | -4
COc1ccc(NC(=O)c2ccc(-n3cnnn3)cc2)c([N+](=O)[O-])c1 | -3 | nt | -2 | 0
Cc1cccc(N(CC(O)CON=C2c3ccccc3-c3ccccc32)S(C)(=O)=O)c1 (stereo not given) | -3 | 70* | 8 | -2
O=C(Nc1cc(NC(=O)c2ccccc2F)ccc1Cl)c1ccccc1 | 6 | nt | -10 | 5
S=C(NCCCN1CCOCC1)N1CCN(c2nc(-c3ccccc3)cs2)CC1 | -3 | 17 | 3 | 0
O=C(CCCCn1c(=O)[nH]c2ccccc2c1=O)N1CCN(c2cccc(C(F)(F)F)c2)CC1 | 3 | 88* | -12 | 2
CCN1CCN(C(=O)/C=C/c2ccc(C)o2)CC1 | 1 | -12 | -4 | 1
O=c1c2ccccc2c(C=Nc2ccc(O)cc2)c(O)n1Cc1ccccc1 | 5 | 93* | -7 | 9
O=C(CN1C(=O)NC2(CCCCC2)C1=O)N1CCN(S(=O)(=O)c2cccc(F)c2)CC1 | -1 | nt | 0 | 0
Cc1ccc(CSc2ncnc3ccccc23)cc1 | 2 | 2 | -1 | 2
O=c1c2cc(N3CCOCC3)ccc2[nH]c(=S)n1Cc1ccc(Cl)cc1 | 0 | 70* | 9 | 4
COc1cc2nc(N3CCNCC3)nc(N)c2cc1OC | 2 | 70* | 7 | -2
C=C(C)COc1ccc(-c2nc(N)ncc2Oc2ccccc2OC)c(O)c1 | 4 | 93* | -8 | 1
CN(CC(=O)Nc1nc2ccccc2s1)S(=O)(=O)c1ccc(Br)cc1 | -2 | -1 | -19 | -1
Cc1[nH]c2ccc(F)cc2c1CCN(Cc1ccco1)C(=S)NC(C)(C)C | -5 | 81* | -14 | 4
COCCNc1oc(-c2ccccc2Cl)nc1C#N | 3 | 12 | -17 | 5
CCOc1ccc(N=C2SCC(=O)N2CC)cc1 | -3 | nt | -27 | 0
FC(F)(F)c1ccccc1NC(=S)Nc1cccc(Cl)c1 | -1 | 9 | 1 | -1
C/C(=N\NC(=O)CNC(=O)C(c1ccccc1)c1ccccc1)c1ccccc1 | -2 | -3 | 5 | -1
O=C(c1cnn2c(C(F)(F)F)cc(-c3cccs3)nc12)N1CCN(Cc2ccccc2)CC1 | 8 | 70* | 10 | 0
CCOc1ccc(Cn2nnc(C(=O)Nc3cc(C)cc(C)c3)c2N)cc1 | 0 | 75* | -4 | 1
CCN(CC)c1nc2ccccc2n(Cc2cccc(OC)c2)c1=O | 1 | nt | 2 | 0
Cc1ccc(OCCN2CCN(CC(O)Cn3c4ccccc4c4ccccc43)CC2)cc1 (stereo not given) | 6 | 96* | nt | 2
O=C(Nc1cccc([N+](=O)[O-])c1)Nc1cccc([N+](=O)[O-])c1 | 4 | 84* | -10 | 1
O=C(N/N=C/c1cccnc1)c1ccc(NC(=O)C(c2ccccc2)c2ccccc2)cc1 | -3 | 78* | 5 | -1
SMILES | XBP1 UPR activ | CHOP inhibitor | PvdQ inh | UPR CHOP act
Cc1cc2nccc(-c3cccnc3)n2n1 | 1 | 13 | 3 | -1
C/C(=N\Nc1ccc(F)cc1F)c1ccc(Br)s1 | 1 | 71* | -3 | 0
O=C(NCCc1ccccc1)C(=O)N/N=C/c1ccc2c(c1)OCO2 | 6 | 95* | 6 | 0
CCOc1ccc(NC(=O)CC2SC(=O)N(c3ccccc3)C2=O)cc1 (stereo not given) | -3 | -7 | -12 | 0
C/C(=N\NC(=O)CNC(=O)C(c1ccccc1)c1ccccc1)c1ccc(C(C)(C)C)cc1 | 22 | 86* | 7 | 1
N#Cc1c(NC(=O)CSc2ncn[nH]2)sc2c1CCCCC2 | -5 | 91* | -18 | -7
Cc1ccc(/C=N/NC(=O)CCCOc2ccc(Cl)cc2Cl)cc1[N+](=O)[O-] | -5 | 40 | -10 | 0
CC(C)(C)Cc1nnc(NC(=O)CSc2ccccc2)s1 | -2 | nt | -16 | 6
O=C(Nc1nc(-c2ccccc2)cs1)Nc1ccc(F)cc1F | 5 | 89* | -12 | 5
COC(=O)C1=C(C)N(CCCC(=O)O)C(=O)NC1c1cccc(Cl)c1Cl (stereo not given) | -2 | nt | -17 | 1

Screens as filed in PubChem BioAssay.
